The full list was thinned out, with hits kept by preference.
ABCB1 block = human ABCB1 inhibition, ABCG2 as counter-screen | CCRF-Adr cells, JC-1 efflux, flow cytometry | inhibition, % at 6.6 µM | 190,000 tested, 0.067% active | AID 1326; in the data active means inhibition above about 40%;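 further: 0% = vehicle and 100% = reference inhibitor; higher value means more JC-1 retained so stronger ABCB1 efflux block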
TRPN1 ag = activates the zebrafish TRPN1 channel; 220,000 tested, 0.18% active; HEK293 zebrafish TRPN1-YFP, Fluo-8 calcium fluorescence; 100% = response to 87 µM carbachol; AID 1424; activation, % at 3 µM;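 active means activation above its plate's cutoff, the mean activation of test wells on that plate plus 3 SD, cut at about 19% in these data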;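 further: 0% = DMSO alone and 100% = 87 µM carbachol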
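Material: zebrafish TRPN1-YFP in HEK293 cells. Doses: one dose of 3 µM, 0.3% DMSO. Incubation: dye 1 h 37 °C plus 30 min RT. Measured by: intracellular calcium fluorescence with Fluo-8.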
ABCG2 inh = inhibitors of human ABCG2 transporter, ABCB1 counter-screen. Q9UNQ0. AID 1325. inhibition, % at 6.6 µM. 190,000 tested, 0.1% active. IgMXP3 cells, JC-1 efflux, flow cytometry;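 active means inhibition above 80%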;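 further: 0% = DMSO and 100% = nicardipine control wells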
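Incubation: cells with compound and JC-1, 10 min at 25 °C, rotating, no wash / Test system: IgMXP3 (ABCG2) plus far-red-tagged CCRF-Adr (ABCB1) cells / Compound dosing: one concentration, 6.6 µM final / Also added: JC-1 fluorescent substrate / Evaluation: efflux inhibition in percent versus controls / Detection: flow cytometry, 530 nm JC-1 signal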
ROMK primary = modulates human ROMK potassium channel activity; Tet-inducible ROMK, thallium flux fluorescence; actives lie on both sides; B-score at 10 µM; 130,000 tested, 2% active; AID 1918;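 active means signal ratio slope over the read window, or its plate-corrected B-score, at least 3 SD from the plate mean, either direction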;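 further: B-score of the F/F0 ratio slope over 7 to 12 s after thallium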
TRPML3 agonist = activates the human TRPML3 channel. Q8TDD5. HEK293 TRPML3-YFP, Fluo-8 calcium fluorescence; 100% = the carbachol control signal. activation, % at 3 µM. 220,000 tested, 0.29% active. AID 1448;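 active means activation above its plate's cutoff, the mean activation of the plate's test wells plus 3 SD, cut at about 12% in these data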;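 further: 0% = DMSO only wells and 100% = carbachol wells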
Target sequence (Q8TDD5 whole entry, looked up): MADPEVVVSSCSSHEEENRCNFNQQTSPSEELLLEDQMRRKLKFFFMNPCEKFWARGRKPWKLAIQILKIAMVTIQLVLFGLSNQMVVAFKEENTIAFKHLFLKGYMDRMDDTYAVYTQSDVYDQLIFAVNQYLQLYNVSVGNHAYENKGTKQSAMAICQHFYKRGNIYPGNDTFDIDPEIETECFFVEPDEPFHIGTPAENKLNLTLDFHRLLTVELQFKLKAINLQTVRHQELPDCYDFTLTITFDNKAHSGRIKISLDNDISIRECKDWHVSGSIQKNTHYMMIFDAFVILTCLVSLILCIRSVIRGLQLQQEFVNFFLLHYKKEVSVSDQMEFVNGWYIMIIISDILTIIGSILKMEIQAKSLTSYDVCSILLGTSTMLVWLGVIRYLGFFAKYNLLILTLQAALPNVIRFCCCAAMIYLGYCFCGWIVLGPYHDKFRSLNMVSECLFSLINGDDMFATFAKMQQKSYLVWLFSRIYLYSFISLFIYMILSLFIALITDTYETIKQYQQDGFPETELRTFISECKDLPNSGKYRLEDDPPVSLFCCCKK
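Material: TRPML3-YFP stable HEK293 cells | Dosing: One concentration, 3 µM nominal, 0.3% DMSO | Timing: 125 s total fluorescence read per well | Technique: Fluo-8 calcium dye fluorescence, ex 470-495, em 515-575 nm | Measure: Percent activation from peak-to-basal fluorescence ratio, scaled between DMSO and carbachol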
Calb biofilm kill = mixture kills Candida albicans biofilm cells | C. albicans biofilm persisters + clotrimazole, fluorescence viability; primary screen in compound mixtures of four per well | inhibition, % at 7.6 µM | 120,000 tested, 0.02% active | AID 1242;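 active means inhibition above 30.3% in the primary screen of four-compound pools, then above 30% when the compound was retested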;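 further: compounds exposed to preformed 24 h biofilms for 48 h; 0% = untreated biofilm control and 100% = clotrimazole plus chlorhexidine kill blank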
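Assay system: C. albicans biofilms / Medium: RPMI/MOPS medium, pH 7.0 / Schedule: biofilm formation 24 h, compound exposure 48 h, 37 °C / Measured by: Alamar Blue fluorescence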
ABCB1 single pt = inhibits human ABCB1 efflux, confirmed at single point; 270 tested, 7% active; CCRF-Adr cells, JC-1 efflux, flow cytometry; inhibition, % at 6.6 µM; shares compounds with ABCG2 inh;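 active means inhibition of pump activity above 50%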;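 further: 0% = DMSO and 100% = nicardipine full pump inhibition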
ABCG2 confirm = confirmation of human ABCG2 transporter inhibitors, ABCB1 counter-screen; inhibition, % at 6.6 µM; IgMXP3 cells, JC-1 efflux, flow cytometry; shares compounds with ABCG2 inh; 270 tested, 6% active;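 active means inhibition above 50%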;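 further: 0% = DMSO wells and 100% = nicardipine pump inhibitor wells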
IgMXP3 fluor = compound fluoresces at 488/530 nm in IgMXP3 cells; shares compounds with ABCG2 inh; compound autofluorescence 488/530 nm, flow; hits give high values; fluorescence at 6.6 µM; 270 tested, 30% active;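 active means fluorescence in ABCG2-expressing cells above the plate's control-well mean plus 3 SD, cut at about 15 in these data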;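 further: median cell fluorescence with compound minus that of DMSO-treated control cells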
CCRF-Adr fluor = counter-screen for ABCB1 inhibitors: compound fluorescence in CCRF-Adr cells; shares compounds with ABCG2 inh; compound autofluorescence 488/530 nm, flow cytometry; hits give high values; fluorescence at 6.6 µM; 270 tested, 30% active; AID 1483;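 active means fluorescence beyond the plate control mean plus 3 SD, with a fluorescence-to-maximum score over 2, cut at about 25 in these data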
* marks the source's active call; other numbers are inactive results.

`CCCN1C(=O)/C(=C/c2ccc(N3CCCC3)c(C)c2)NC1=S` gave ABCB1 block 52.3*, TRPN1 ag 84.6*, ABCG2 inh 86.0*, TRPML3 agonist 52.1*, ABCB1 single pt -29.2, ABCG2 confirm -21.1, IgMXP3 fluor 107* and CCRF-Adr fluor 137*.
Screening CCN(CCCNC(=O)CCc1nc(-c2ccc(C)cc2)no1)c1cccc(C)c1 returned ABCB1 block 3.0, TRPN1 ag -0.9, ABCG2 inh 82.8*, TRPML3 agonist -0.5, ABCB1 single pt 1.9, ABCG2 confirm 32.4, IgMXP3 fluor -1.64 and CCRF-Adr fluor -4.24.
O=C(COc1ccc(F)cc1)N(c1ccccn1)C1CCCCC1 was read as ABCB1 block 0.3, TRPN1 ag -1.2, ABCG2 inh 1.1, ROMK primary 0.498, TRPML3 agonist 0.2 and Calb biofilm kill -1.7.
`Cn1c(O)c(N=Nc2ccc(F)cc2)c2ccccc21` gave ABCB1 block 0.1, TRPN1 ag -0.5, ABCG2 inh 1.5, ROMK primary -1.8, TRPML3 agonist 1.2 and Calb biofilm kill 13.3.
`CCn1cc(S(=O)(=O)N2CCN(Cc3cccc(Cl)c3)CC2)cn1` gave ABCB1 block 0.5, TRPN1 ag -0.5, ABCG2 inh -1.3, ROMK primary -0.258, TRPML3 agonist -0.2 and Calb biofilm kill 4.9.
`CC(C)(C)C(=O)Nc1ccc(-c2cc3cc(Cl)ccc3o2)cc1` gave TRPN1 ag 0.3, ROMK primary 2.15, TRPML3 agonist 1.8 and Calb biofilm kill 23.6.
For CCOc1ccc2nc(SCC3CC3(Cl)Cl)[nH]c2c1 (centres undefined) the results were TRPN1 ag -2.4, TRPML3 agonist -1.3 and Calb biofilm kill 15.1.
`CC(C)CNC(=O)N1c2ccccc2Sc2ccccc21` gave TRPN1 ag -1.3, TRPML3 agonist -0.8 and Calb biofilm kill 15.2.
CC[n+]1c(/C=C/c2c[nH]c3ccccc23)ccc2cc(C)ccc21 was read as ABCB1 block 22.5, TRPN1 ag 30.3*, ABCG2 inh 84.0*, TRPML3 agonist 9.7, Calb biofilm kill 13.1, ABCB1 single pt 2.3, ABCG2 confirm -59.1, IgMXP3 fluor 194* and CCRF-Adr fluor 61.9*.
Screening CN(C)c1ccc(/C=C/C(=O)c2cccc(Br)c2)cc1 returned ABCB1 block 25.6, TRPN1 ag 163.5*, ABCG2 inh 42.3, TRPML3 agonist 91.9*, ABCB1 single pt 5.7, ABCG2 confirm 17.4, IgMXP3 fluor 18.9* and CCRF-Adr fluor 103*.
Screening C=CCCc1ccc(C#N)c(SCc2c(C(=O)OCC)c3cc(OC(C)=O)c(Br)cc3n2C)n1 returned ABCB1 block 0.3, TRPN1 ag 2.4, ABCG2 inh -0.8, TRPML3 agonist 0.4 and Calb biofilm kill 12.2.
`CCCCCCCCNC(=O)c1cccnc1SCC(=O)Nc1ccccc1OC` gave ABCB1 block 5.0, TRPN1 ag 0.0, ABCG2 inh 92.5*, ROMK primary 0.0814, TRPML3 agonist -0.3, Calb biofilm kill 12.2, ABCB1 single pt 24.4, ABCG2 confirm 40.4, IgMXP3 fluor -1.69 and CCRF-Adr fluor -0.54.

Screening data as filed in PubChem BioAssay.
